Columns and labels:
[1] = Inhibition of HIV1 reverse transcriptase wild type HXB2(b) in presence of 3.2 mM ATP by prA/odT assay; parameters: species or system Human immunodeficiency virus 1
[2] = Inhibition of HIV1 reverse transcriptase wild type HXB2(a) by heteropolymeric DNA polymerase assay; parameters: species or system Human immunodeficiency virus 1
Outline: (§1)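 Heteropolymeric assay without ATP: plate-bound 18-mer DNA primer (~110 nM) with 50-mer 5′-A12-(GTCA)5 template (190 nM). dATP, dGTP, dCTP and BrdUTP at 1.0 μM each, in HEPES 50 mM pH 7.3, MgCl2 10 mM. RT 30–100 pM, 33°C for 180 min, then NaOH dehybridization and anti-BrdU-AP tracer read at 405 nm. IC50 from seven triphosphate concentrations; two to four runs in duplicate.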

[3] = Inhibition of HIV1 reverse transcriptase 41L/69S-SG/184V/210W/215Y mutant in presence of 5 mM ATP by heteropolymeric DNA polymerase assay; parameters: species or system Human immunodeficiency virus 1
Outline: (§2)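 Heteropolymeric DNA polymerase assay with ATP added at 5 mM. Purified HIV-1 RT at 30–100 pM acts on a plate-bound DNA primer with a 5′-A12-(GTCA)5-3′ template. dATP, dGTP, dCTP and BrdUTP at 1.0 μM each. Incubation 180 min at 33°C. BrdUMP incorporation read via anti-BrdU-AP at 405 nm after NaOH dehybridization. IC50 from seven inhibitor concentrations, at least two experiments in duplicate.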

[4] = Inhibition of HIV1 reverse transcriptase 41L/67N/70R/210W/215Y mutant by heteropolymeric DNA polymerase assay; parameters: species or system Human immunodeficiency virus 1
Outline: (§3)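 Purified p66/p51 HIV-1 RT, or p66 homodimer for 65R, at 30–100 pM (about 1.5–4.5 mU/well). Plate-bound 18-mer DNA primer on a 50-base 5′-A12-(GTCA)5-3′ DNA template. dATP, dGTP, dCTP and BrdUTP at 1.0 μM each, no ATP. Buffer: HEPES 50 mM pH 7.3, 10 mM MgCl2. Incubation 180 min at 33°C, NaOH dehybridization, anti-BrdU-AP tracer, A405. IC50 from seven inhibitor concentrations, at least two experiments in duplicate.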

[5] = Inhibition of HIV1 reverse transcriptase 41L/67N/70R/215Y/219Q mutant in presence of 3.2 mM ATP by prA/odT assay; parameters: species or system Human immunodeficiency virus 1
Outline: (§4)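 Buffer: 50 mM HEPES pH 7.3, 10 mM MgCl2, 0.5% Triton X-100, 0.1 mg/ml BSA. Incubation 180 min at 33°C. Product detected with AP-conjugated anti-BrdU at 405 nm. […] Ki from four inhibitor levels. At least two experiments in duplicate.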

[6] = Inhibition of HIV1 reverse transcriptase 41L/67N/70R/210W/215Y mutant in presence of 3.2 mM ATP by prA/odT assay; parameters: species or system Human immunodeficiency virus 1; outline: as §4
[7] = Inhibition of HIV1 reverse transcriptase wild type HXB2(a) in presence of 3.2 mM ATP by prA/odT assay; parameters: species or system Human immunodeficiency virus 1
[8] = Inhibition of HIV1 reverse transcriptase wild type HXB2(b) by heteropolymeric DNA polymerase assay; parameters: species or system Human immunodeficiency virus 1; outline: as §1
[9] = Inhibition of HIV1 HXB2 reverse transcriptase 41L/67N/70R/215Y/219Q mutant by heteropolymeric DNA polymerase assay
[10] = Inhibition of HIV1 reverse transcriptase 41L/69S-SG/210W/215Y mutant in presence of 5'-A12-(GACT)5-3' by heteropolymeric DNA polymerase assay
[11] = Inhibition of HIV1 reverse transcriptase 41L/67N/70R/210W/215Y mutant in presence of 5'-A12-(GACT)5-3' by heteropolymeric DNA polymerase assay; parameters: species or system Human immunodeficiency virus 1
Outline: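 DNA polymerase assay with 5 mM ATP and 1 μM each dATP, dGTP, dCTP and BrdUTP. The 50-base DNA template carries a 5′-A12 tail with a (GTCA)5 or (GACT)5 repeat. Incubation 180 min at 33°C, NaOH dehybridization, anti-BrdU-AP detection at 405 nm. IC50 from at least two experiments in duplicate. Fold change is relative to wild-type RT on the same template.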

[12] = Inhibition of HIV1 reverse transcriptase 41L/67N/70R/184V/210W/215Y mutant by heteropolymeric DNA polymerase assay; parameters: species or system Human immunodeficiency virus 1; outline: as §3
[13] = Inhibition of HIV1 reverse transcriptase 41L/67N/70R/210W/215Y mutant in presence of 5 mM ATP by heteropolymeric DNA polymerase assay; parameters: species or system Human immunodeficiency virus 1
Outline: as §2, with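 “33°C.” for “33°C. BrdUMP incorporation read via anti-BrdU-AP at 405 nm after NaOH dehybridization.”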

[14] = Inhibition of HIV1 reverse transcriptase wild type HXB2(a) in presence of 20 uM dNTP by heteropolymeric DNA polymerase assay; parameters: species or system Human immunodeficiency virus 1
Outline: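 Heteropolymeric DNA assay containing 5 mM ATP on the 5′-A12-(GTCA)5 template, with each dNTP (BrdUTP in place of TTP) at 1 μM or, in the modified version, 20 μM. Mean IC50 from at least two runs in duplicate.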

[15] = Inhibition of HIV1 reverse transcriptase 41L/67N/70R/210W/215Y mutant in presence of 5'-A12-(GTCA)5-3' by heteropolymeric DNA polymerase assay; parameters: species or system Human immunodeficiency virus 1
Outline: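 DNA polymerase assay with 5 mM ATP and 1 μM each dATP, dGTP, dCTP and BrdUTP. The 50-base DNA template carries a 5′-A12 tail with a (GTCA)5 or (GACT)5 repeat. IC50 from at least two experiments in duplicate. Fold change is relative to wild-type RT on the same template.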

[16] = Inhibition of HIV1 reverse transcriptase wild type HXB2(a) in presence of 5'-A12-(GACT)5-3' by heteropolymeric DNA polymerase assay; parameters: species or system Human immunodeficiency virus 1
Outline: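 Heteropolymeric DNA assay with 5 mM ATP and dNTPs (BrdUTP replacing TTP) at 1.0 μM, using an alternative template repeat, 5′-A12-(GACT)5-3′. Run at 33°C for 180 min, followed by NaOH dehybridization and anti-BrdU-AP detection at 405 nm. IC50 reported in μM as the mean of at least two runs in duplicate.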

[17] = Inhibition of HIV1 LAI reverse transcriptase 65R mutant by heteropolymeric DNA polymerase assay; parameters: species or system Human immunodeficiency virus 1; outline: as §3

Compound | Ki [1] | IC50 [2] | IC50 [3] | IC50 [4] | Ki [5] | Ki [6] | Ki [7] | IC50 [8] | IC50 [9] | IC50 [10] | IC50 [11] | IC50 [12] | IC50 [13] | IC50 [14] | IC50 [15] | IC50 [16] | IC50 [17]
Cc1cn([C@H]2C[C@H](N=[N+]=[N-])[C@@H](COP(=O)(O)OP(=O)(O)OP(=O)(O)O)O2)c(=O)[nH]c1=O [ZIDOVUDINE TRIPHOSPHATE] | 4 nM | 180 nM | 1200 nM | 140 nM | 95 nM | 130 nM | 5.4 nM | 200 nM | 190 nM | – | – | – | – | – | – | – | –
Cc1cn([C@H]2CO[C@@H](COP(=O)(O)OP(=O)(O)OP(=O)(O)O)O2)c(=O)[nH]c1=O | 1.8 nM | – | 1400 nM | – | 11 nM | 13 nM | 2.8 nM | 120 nM | 130 nM | 780 nM | 400 nM | 160 nM | 500 nM | 2000 nM | 500 nM | 310 nM | 460 nM
C[C@H](Cn1cnc2c(N)ncnc21)OCP(=O)(O)OP(=O)(O)OP(=O)(O)O | – | 1600 nM | – | 1400 nM | – | – | – | – | – | 17000 nM | 8600 nM | 1400 nM | 13000 nM | 19000 nM | 13000 nM | 2800 nM | 12000 nM

From ChEMBL document CHEMBL1143844, “Biochemical studies on the mechanism of human immunodeficiency virus type 1 reverse transcriptase resistance to 1-(beta-D-dioxolane)thymine triphosphate” (Antimicrob Agents Chemother, 2007)
